# Results of several laboratories.
# Compare with care: the assays were run in different laboratories.
# Target: Interferon-induced, double-stranded RNA-activated protein kinase (EIF2AK2, Homo sapiens, UniProt P19525)
SMILES,test,test system,setting,measurement,result
N#Cc1ccc(Nc2ccc3[nH]c(=O)[nH]c3c2)c(Cl)c1,"cell-free assay, competition with immobilised ligand",,1 µM,remaining binding,57%
CC(C)(C)c1nc(-c2cccc(NS(=O)(=O)c3c(F)cccc3F)c2F)c(-c2ccnc(N)n2)s1,"enzyme activity, inhibitor, radiometric",,1 µM,remaining activity,95%
CC/C(=N\NC(=O)NCc1cccc(O)c1)c1ccc(O)c(C)c1O,"enzyme activity, inhibitor",,0.1 µM,inhibition,8.7%
C[C@H]1CCN(c2nccc(-c3cnn4ncccc34)n2)C1,binding,,1 µM,remaining binding,100%
Cc1ccc(C(=O)Nc2ccc(CN3CCN(C)CC3)c(C(F)(F)F)c2)cc1C#Cc1cnc2cccnn12,"enzyme activity, inhibitor",,23.5 nM,remaining activity,100%
Cc1ccc(C(=O)NCc2ccsc2)cc1C#Cc1cn(C(C)C)c2ncnc(N)c12,"enzyme activity, inhibitor",,1 µM,activity vs control,97%
Cc1cnc(NC2CCOCC2)nc1-n1cnc(C(=O)NC(CN)c2cc(F)cc(Cl)c2)c1 (centres unmarked),"enzyme activity, inhibitor, radiometric",,1 µM,remaining activity,39%
CC(C)(C)c1nc2c(s1)c1nc(N)ncc1c1ccc(NS(=O)(=O)c3c(F)cccc3F)c(F)c12,"enzyme activity, inhibitor, radiometric",,1 µM,remaining activity,93%
Nc1ncnc2occ(-c3ccc(NC(=O)Nc4cc(C(F)(F)F)ccc4F)cc3)c12,"cell-free assay, inhibitor",,20 µM,remaining signal,54%
Cc1nc(N2CC[C@@H](O)C2)ncc1-c1cc(C(F)(F)F)cc2[nH]ncc12,"binding, competition with immobilised ligand",,1 µM,remaining binding,100%
c1ccc(CNc2nc(N3CCOc4ccccc43)nc3c2CCCC3)cc1,"target engagement in cells, inhibitor, chemoproteomics",,20 mM,inhibition,-5.4%
Cc1cc(NC(=O)c2cccc3cc(-c4cccc5[nH]nc(N)c45)ccc23)ccc1F,"enzyme activity, inhibitor",,0.1 µM,activity vs control,106%
CNc1cc(Oc2cc(C(=O)Nc3cc(N4CCN(C)CC4)cc(C(F)(F)F)c3)ccc2C)ncn1,"target engagement in cells, inhibitor, chemoproteomics",Huh-7,1 µM,inhibition,-13%
CN1CC(Oc2cnc(C#N)cc2-c2ccn3nc(NC(=O)C4CC4)cc3c2)C1,"enzyme activity, inhibitor",,1 µM,inhibition,14%
CCCCNc1ncc2c(-c3ccc(F)cc3)nn(C[C@H]3CC[C@H](N)CC3)c2n1,"target engagement in cells, inhibitor, chemoproteomics",,20 mM,inhibition,8.5%
CC(C)CC(=O)N1CCc2nc(-c3ccc(Br)cc3)nc(N(C)Cc3ccccc3)c2C1,"cell-free assay, competition with immobilised ligand",,0.1 µM,remaining binding,100%
Cc1ccc(NC(=O)c2ccc(C)c(C(F)(F)F)c2)cc1C#Cc1nn(C2CCC(O)CC2)c2ncnc(N)c12 (centres unmarked),cell-free assay,,10 µM,remaining signal,75%
